{"source": "paper PMC10979821", "about": "(Current pharmaceutical design, 2023)", "key": {"[1]": {"conditions": "cited from earlier work"}, "[2]": {"experiment": "Serum pharmacokinetics of THC and metabolites after inhaled or i.p. THC", "assay_type": "in vivo, female Sprague Dawley rats"}, "[3]": {"system": "female Sprague Dawley rats", "experiment": "Locomotor activity in OpenField arena after i.p. or inhaled THC", "assay_type": "in vivo, rat", "conditions": "for vertical plane entries (rearing), total: 45 minute session", "summary_of_the_method": "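Separate cohort of adult female rats (n=15): habituation session, then five vehicle or THC days, each 3 days apart. Dosing was 2 mg/kg i.p., or 10 min vapour exposure (0.25 mL of 40 or 160 mg/mL; 0.19 or 0.76 mg/kg). Rats entered the arena immediately for 45 min, n=10–15 per group. Analysis: two-way RM ANOVA (time × treatment), Sidak or Tukey post hoc.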"}, "[4]": {"conditions": "cited from earlier work", "remark": "listed apart in the source"}, "rodents": {"system": "rodents", "conditions": "i.p. injected THC; cited from earlier work"}, "[5]": {"conditions": "0.19 mg/kg vaporized/inhaled THC (0.25 mL of 40 mg/mL, 10 min exposure), serum"}, "[6]": {"conditions": "0.76 mg/kg vaporized/inhaled THC (0.25 mL of 160 mg/mL, 10 min exposure), serum"}, "[7]": {"conditions": "2 mg/kg THC i.p., serum, female Sprague Dawley rats"}, "[8]": {"conditions": "female, Sprague Dawley, rat, serum, inhaled or intranasal, 0.19 mg/kg"}, "[9]": {"conditions": "female, Sprague Dawley, rat, serum, inhaled or intranasal, 0.76 mg/kg"}, "[10]": {"conditions": "female, Sprague Dawley, rat, serum, ip, 2 mg/kg"}}, "note": "Entries after “also recorded” stand apart in the source; their conditions may differ. Like-named read-outs stand apart in the source and are kept apart here.", "data": [{"molecule": "11-hydroxy-delta-9-tetrahydrocannabinol [11-OH-THC]", "values": [{"measurement": "metabolite level relative to THC", "setting": "[1]; human, acute inhalation, % of THC", "result": "up to 30%"}, {"measurement": "Tmax", "setting": "[2]; 0.19 mg/kg vaporized THC, time after conclusion of inhalation", "result": 5, "unit": "min"}, {"measurement": "Cmax (maximum serum concentration)", "setting": "[2]; [5]", "result": "14.4 ± 1.4", "unit": "ng/mL"}, {"measurement": "Tmax", "setting": "[2]; 0.76 mg/kg vaporized THC, time after conclusion of inhalation", "result": 5, "unit": "min"}, {"measurement": "Cmax (maximum serum concentration)", "setting": "[2]; [6]", "result": "35.6 ± 7.4", "unit": "ng/mL"}, {"measurement": "Cmax (maximum serum concentration)", "setting": "[2]; [7]", "result": "84.2 ± 19.3", "unit": "ng/mL"}, {"measurement": "Tmax", "setting": "[2]; 2 mg/kg THC i.p., time post-injection", "result": 20, "unit": "min"}]}, {"molecule": "CCCCCc1cc(O)c2c(c1)OC(C)(C)[C@@H]1CCC(C)=C[C@@H]21", "note": "[THC, delta-9-tetrahydrocannabinol]", "values": [{"measurement": "vertical plane entries (rearing), total", "setting": "[3]; 0.19 mg/kg INH THC vs vehicle", "result": "Significantly reduced; also recorded: significantly decreased; also recorded: reduced rearing activity"}, {"measurement": "floor plane distance", "setting": "[3]; 0.76 mg/kg inhaled THC vs vehicle, at 20 minutes", "result": "significantly higher; also recorded: slightly heightened locomotion"}, {"measurement": "horizontal distance traveled or altered thigmotaxis", "setting": "[3]; 0.76 mg/kg inhaled THC, over a 45-minute period", "result": "minimal effect"}, {"measurement": "center distance travelled", "setting": "[3]; 0.76 mg/kg vaporized THC vs vehicle, at 20 minutes", "result": "significantly higher; also recorded: increased center distance travelled"}, {"measurement": "vertical plane entries (rearing), total", "setting": "[3]; 2 mg/kg i.p. THC vs vehicle", "result": "Significantly reduced; also recorded: significant reduction; also recorded: reduced rearing activity"}, {"measurement": "margin distance, post-hoc comparisons", "setting": "[3]; vaporized THC 0.19 or 0.76 mg/kg vs vehicle", "result": "no significant post-hoc comparisons"}, {"measurement": "plasma concentration Cmax", "setting": "[1]; human clinical study at a similar dose", "result": "73.81 ± 63.09", "unit": "ng/mL"}, {"measurement": "plasma Cmax values across individual subjects", "setting": "[1]; human, 6 subjects given the same dose of THC under the same regime", "result": "70 to 280", "unit": "ng/mL"}, {"measurement": "mean Cmax of THC", "setting": "[1]; human, acute THC inhalation, whole blood, lowest mean across studies", "result": 4, "unit": "ng/mL"}, {"measurement": "mean Cmax ranges in clinical studies", "setting": "[1]; human, smoked or vaped cannabis at similar doses", "result": "4 to 162", "unit": "ng/mL"}, {"measurement": "time of peak THC brain levels", "setting": "[4]; after THC inhalation in males, ref 35 (Hložek et al.)", "result": 15, "unit": "min"}, {"measurement": "mean Cmax levels of THC", "setting": "[4]; female Sprague Dawley rats, 5 minutes post-30 minute inhalation of 200 mg/mL THC", "result": 303, "unit": "ng/mL"}, {"measurement": "time of peak THC brain levels", "setting": "[4]; ref 26 (Baglot et al.)", "result": 30, "unit": "min"}, {"measurement": "Vss (volume of distribution at steady state)", "setting": "[2]; 0.19 mg/kg vaporized", "result": 8.6, "unit": "L/kg"}, {"measurement": "Vss (volume of distribution at steady state)", "setting": "[2]; 0.76 mg/kg vaporized", "result": 24.4, "unit": "L/kg"}, {"measurement": "AUC(0-inf)", "setting": "[2]; [8]", "result": 87, "unit": "ng·h/mL"}, {"measurement": "CL/F", "setting": "[2]; [8]", "result": 38.3, "unit": "mL/min/kg"}, {"measurement": "Cmax", "setting": "[2]; [8]", "result": 43.3, "unit": "ng/mL"}, {"measurement": "Tmax", "setting": "[2]; [8]", "result": 10, "unit": "min"}, {"measurement": "Vd/F", "setting": "[2]; [8]", "result": 7.4, "unit": "L/kg"}, {"measurement": "half-life", "setting": "[2]; [8]", "result": 132, "unit": "min"}, {"measurement": "k el", "setting": "[2]; [8]", "result": "8.33e-05", "unit": "s⁻¹"}, {"measurement": "AUC(0-inf)", "setting": "[2]; [9]", "result": 94.4, "unit": "ng·h/mL"}, {"measurement": "CL/F", "setting": "[2]; [9]", "result": 142, "unit": "mL/min/kg"}, {"measurement": "Cmax", "setting": "[2]; [9]", "result": 71.6, "unit": "ng/mL"}, {"measurement": "Tmax", "setting": "[2]; [9]", "result": 5, "unit": "min"}, {"measurement": "Vd/F", "setting": "[2]; [9]", "result": 33, "unit": "L/kg"}, {"measurement": "half-life", "setting": "[2]; [9]", "result": 162, "unit": "min"}, {"measurement": "k el", "setting": "[2]; [9]", "result": "8.33e-05", "unit": "s⁻¹"}, {"measurement": "AUC(0-inf)", "setting": "[2]; [10]", "result": 364, "unit": "ng·h/mL"}, {"measurement": "CL/F", "setting": "[2]; [10]", "result": 91.7, "unit": "mL/min/kg"}, {"measurement": "Cmax", "setting": "[2]; [10]", "result": 108, "unit": "ng/mL"}, {"measurement": "Tmax", "setting": "[2]; [10]", "result": 10, "unit": "min"}, {"measurement": "Vd/F", "setting": "[2]; [10]", "result": 26.9, "unit": "L/kg"}, {"measurement": "half-life", "setting": "[2]; [10]", "result": 204, "unit": "min"}, {"measurement": "k el", "setting": "[2]; [10]", "result": "5.56e-05", "unit": "s⁻¹"}, {"measurement": "fold-change of Cmax values", "setting": "[2]; increasing inhaled THC dose from 0.19 mg/kg to 0.76 mg/kg", "result": 1.6, "unit": "fold"}, {"measurement": "dose at which horizontal locomotion is affected", "setting": "rodents", "result": "≥ 15", "unit": "mg/kg"}]}, {"molecule": "CCCCCc1cc(O)c2c(c1)OC(C)(C)C1CCC(C(=O)O)=CC21", "note": "(stereo not shown) [THC-COOH, 11-nor-9-carboxy-delta-9-tetrahydrocannabinol]", "values": [{"measurement": "time detectable in the bloodstream after administration", "setting": "[1]; humans", "result": "≥ 7", "unit": "days"}, {"measurement": "Cmax (maximum serum concentration)", "setting": "[2]; [5]", "result": "20.9 ± 4.1", "unit": "ng/mL"}, {"measurement": "Cmax (maximum serum concentration)", "setting": "[2]; [6]", "result": "19.9 ± 2.2", "unit": "ng/mL"}, {"measurement": "Cmax (maximum serum concentration)", "setting": "[2]; [7]", "result": "87.0 ± 21.8", "unit": "ng/mL"}]}]}
